In the RNAGym collection of RNA variant scans (doi:10.1038/nmeth.2970) one finds Kd data, which are given here for 39 variants.

First the molecules themselves.
B1: NELF-E aptamer (parent)
chain: CCCAACGACUGCCGAGCGAGAUUACGCUUGAGCGCCCCACUGAGGAUGCCCACGGGCGAUUGGGGCACGG

Variants of B1 are the subject of the data set. The data set is described as follows: HiTS-RAP. As to conditions: with NELF-E (Drosophila). An outline of the steps: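 Kd came from weighted Hill fits to the first binding curve, with intensities normalised to sequencing intensity and averaged per sequence, keeping only fits whose variance was below 1,000,000. That curve was imaged on an Illumina GAIIx flowcell, where sequenced aptamer DNA templates with a T7 promoter and ter site had been transcribed in situ by T7 RNA polymerase and halted by GST-Tus (30 minutes, 37°C). Before each image, clusters equilibrated for 30 minutes at room temperature with NELF-E-mOrange at 0.064 to 1000 nM in HEPES binding buffer.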
In the case of CCCAACGACGGCCGAGCGAGAUUACGCUUGAGCGGCCCACUGAGGAUGCCCACGGGCGAUUGGGGCACGG [U10G C35G], the Kd was determined as 6.33 nM.
As to CCCAACGACGGCCGAGCGAGAUUACGCUUGAGCGACCCACUGAGGAUGCCCACGGGCGAUUGGGGCACGG [U10G C35A], the Kd came out at 7.32 nM.
For CCCAACGACGGCGGAGCGAGAUUACGCUUGAGCGCCCCACUGAGGAUGCCCACGGGCGAUUGGGGCACGG [U10G C13G], the Kd was 4.78 nM.
In the case of CCCAACGACGGCAGAGCGAGAUUACGCUUGAGCGCCCCACUGAGGAUGCCCACGGGCGAUUGGGGCACGG [U10G C13A], the Kd worked out at 5.77 nM.
Turning to CCCAACGACGGCUGAGCGAGAUUACGCUUGAGCGCCCCACUGAGGAUGCCCACGGGCGAUUGGGGCACGG [U10G C13U], the Kd stood at 4.7 nM.
On to CCCAACGACGGCCGAGCGAGUUUACGCUUGAGCGCCCCACUGAGGAUGCCCACGGGCGAUUGGGGCACGG [U10G A21U], for which the Kd amounted to 5.53 nM.
In the case of CCCAACGACGGCCGAGCGAGCUUACGCUUGAGCGCCCCACUGAGGAUGCCCACGGGCGAUUGGGGCACGG [U10G A21C], the dissociation constant Kd stood at 4.39 nM.
Next, CCCAACGACGGCCGAGCGAGGUUACGCUUGAGCGCCCCACUGAGGAUGCCCACGGGCGAUUGGGGCACGG [U10G A21G]: 5.45 nM; CCCAACGACGGCCGAGCGGGAUUACGCUUGAGCGCCCCACUGAGGAUGCCCACGGGCGAUUGGGGCACGG [U10G A19G]: 5.12 nM; CCCAACGACGGCCGAGCGUGAUUACGCUUGAGCGCCCCACUGAGGAUGCCCACGGGCGAUUGGGGCACGG [U10G A19U]: 4.96 nM.
For CCCAACGACCGCCGAGCGAGAUUACGCUUGAGCGCCCCACUGAGGAUGCCCACGUGCGAUUGGGGCACGG [U10C G55U], the Kd came out at 9.22 nM.
As for CCCAACGACCGCCGAGCGAGAUUACGCUUGAGCGCCCCACUGAGGAUGCCCACGAGCGAUUGGGGCACGG [U10C G55A], the Kd stood at 8.56 nM.
For the variant CCCAACGACCGCCUAGCGAGAUUACGCUUGAGCGCCCCACUGAGGAUGCCCACGGGCGAUUGGGGCACGG [U10C G14U], the Kd was 4.95 nM.
On to CCCAACGACCGCCGAGCGAGAUUACGCUUGAGCGCCCCACUGAGGAUGCCCACGGGCGAUUGGAGCACGG [U10C G64A], for which the Kd came out at 9.5 nM.
For CCCAACGACGGCCGAGCGAGAUUGCGCUUGAGCGCCCCACUGAGGAUGCCCACGGGCGAUUGGGGCACGG [U10G A24G], the Kd was found to be 5.18 nM.
In the case of CCCAACGACGGCCGAGCGAGAUUUCGCUUGAGCGCCCCACUGAGGAUGCCCACGGGCGAUUGGGGCACGG [U10G A24U], the Kd is 6.04 nM.
For CCCAACGACGGCCGAGCGAGAUUCCGCUUGAGCGCCCCACUGAGGAUGCCCACGGGCGAUUGGGGCACGG [U10G A24C], the Kd worked out at 4.94 nM.
For CCCAACGACGGACGAGCGAGAUUACGCUUGAGCGCCCCACUGAGGAUGCCCACGGGCGAUUGGGGCACGG [U10G C12A], the Kd stood at 5.88 nM.
With CCCAACGACGGGCGAGCGAGAUUACGCUUGAGCGCCCCACUGAGGAUGCCCACGGGCGAUUGGGGCACGG [U10G C12G], the Kd is 5.4 nM.
For the variant CCCAACGACGGUCGAGCGAGAUUACGCUUGAGCGCCCCACUGAGGAUGCCCACGGGCGAUUGGGGCACGG [U10G C12U], the dissociation constant Kd is 4.41 nM.
With CCCAACGACCGCCGAGCGAGAUUACGCUCGAGCGCCCCACUGAGGAUGCCCACGGGCGAUUGGGGCACGG [U10C U29C], the Kd came to 7.71 nM.
Take CCCAACGACCGCCGAGCGAGAUUACGCUGGAGCGCCCCACUGAGGAUGCCCACGGGCGAUUGGGGCACGG [U10C U29G]: the Kd worked out at 6.02 nM.
CCCAACGACGGCCGAGCGAGAUUACGCUUGCGCGCCCCACUGAGGAUGCCCACGGGCGAUUGGGGCACGG [U10G A31C]: the Kd worked out at 6.21 nM.
In the case of CCCAACGACGGCCGAGCGAGAUUACGCUUGUGCGCCCCACUGAGGAUGCCCACGGGCGAUUGGGGCACGG [U10G A31U], the Kd came out at 5.87 nM.
CCCAACGACGGCCGAGCGAGAUUACGCUUGGGCGCCCCACUGAGGAUGCCCACGGGCGAUUGGGGCACGG [U10G A31G]: the Kd was 6.79 nM.
With CCCAACGACCGCCGAGCGAGAUGACGCUUGAGCGCCCCACUGAGGAUGCCCACGGGCGAUUGGGGCACGG [U10C U23G], the Kd was 5.12 nM.
For CCCAACGACCGCCGAGCGAGAUUACGCUUGAGCGCCCCACUGAGGAUGCCCAUGGGCGAUUGGGGCACGG [U10C C53U], the Kd stood at 3.84 nM.
As to CCCAACGACGGCCGAGCGAGAUUACGCUUGAGCGCCGCACUGAGGAUGCCCACGGGCGAUUGGGGCACGG [U10G C37G], the Kd was 6.84 nM.
In the case of CCCAACGACGGCCGAGCGAGAUUACGCUUGAGCGCCACACUGAGGAUGCCCACGGGCGAUUGGGGCACGG [U10G C37A], the Kd was found to be 14.8 nM.
As to CCCAACGACGGCCGAGCGAGAUUACGCUUGAGCGCCUCACUGAGGAUGCCCACGGGCGAUUGGGGCACGG [U10G C37U], the Kd was 12.2 nM.
Next, CCCAACGACGGCCGAGCGAGAUUACGCUUGAGCGCCCCACUGCGGAUGCCCACGGGCGAUUGGGGCACGG [U10G A43C]: 75.8 nM; CCCAACGACGGCCGAGCGAGAUUACGCUUGAGCGCCCCACUGGGGAUGCCCACGGGCGAUUGGGGCACGG [U10G A43G]: 18.8 nM; CCCAACGACGGCCGAGCGAGAUUACGCUUGAGCGCCCCACUGUGGAUGCCCACGGGCGAUUGGGGCACGG [U10G A43U]: 75.2 nM.
CCCAACGACCGCCGAGCGAGAUUACGCUUGAGCGCCCCACUGAGGAUGCCCACGGGCGAUUGGGGCUCGG [U10C A67U]: the Kd turned out to be 5.45 nM.
For the variant CCCAACGACGGCCGAGCGAGAUUACGUUUGAGCGCCCCACUGAGGAUGCCCACGGGCGAUUGGGGCACGG [U10G C27U], the Kd was determined as 3.87 nM.
CCCAACGACGGCCGAGCGAGAUUACGAUUGAGCGCCCCACUGAGGAUGCCCACGGGCGAUUGGGGCACGG [U10G C27A]: the Kd came out at 5.02 nM.
CCCAACGACGGCCGAGCGAGAUUACGGUUGAGCGCCCCACUGAGGAUGCCCACGGGCGAUUGGGGCACGG [U10G C27G]: the equilibrium dissociation constant (Kd) was 4.93 nM.
For CCCAACGACGGCCGAGCGAGAUUACGCUUGAGCGCCCCACUGAGGUUGCCCACGGGCGAUUGGGGCACGG [U10G A46U], the Kd amounted to 65.4 nM.
Take CCCAACGACGGCCGAGCGAGAUUACGCUUGAGCGCCCCACUGAGGGUGCCCACGGGCGAUUGGGGCACGG [U10G A46G]: the Kd worked out at 38.8 nM.

What is called Kd is the concentration at which binding is half-saturated.
